Measurements from ChEMBL document CHEMBL4312005, “Optimization of pyrrolizine-based Schiff bases with 4-thiazolidinone motif: Design, synthesis and investigation of cytotoxicity and anti-inflammatory potency” (Eur J Med Chem, 2020).

Key:
[1] = molecular target: T1, Ephrin type-A receptor 1 (Homo sapiens) (UniProt P21709); assay: Inhibition of recombinant human N-terminal GST-tagged EPHA1 (569 to end residues) expressed in baculovirus infected Sf9 insect cells assessed as enzyme activity incubated for 15 mins by [gamma-33]ATP based scintillation counting method relative to control; design: scale not given: the % may be the effect or the level left
T1 sequence (whole entry): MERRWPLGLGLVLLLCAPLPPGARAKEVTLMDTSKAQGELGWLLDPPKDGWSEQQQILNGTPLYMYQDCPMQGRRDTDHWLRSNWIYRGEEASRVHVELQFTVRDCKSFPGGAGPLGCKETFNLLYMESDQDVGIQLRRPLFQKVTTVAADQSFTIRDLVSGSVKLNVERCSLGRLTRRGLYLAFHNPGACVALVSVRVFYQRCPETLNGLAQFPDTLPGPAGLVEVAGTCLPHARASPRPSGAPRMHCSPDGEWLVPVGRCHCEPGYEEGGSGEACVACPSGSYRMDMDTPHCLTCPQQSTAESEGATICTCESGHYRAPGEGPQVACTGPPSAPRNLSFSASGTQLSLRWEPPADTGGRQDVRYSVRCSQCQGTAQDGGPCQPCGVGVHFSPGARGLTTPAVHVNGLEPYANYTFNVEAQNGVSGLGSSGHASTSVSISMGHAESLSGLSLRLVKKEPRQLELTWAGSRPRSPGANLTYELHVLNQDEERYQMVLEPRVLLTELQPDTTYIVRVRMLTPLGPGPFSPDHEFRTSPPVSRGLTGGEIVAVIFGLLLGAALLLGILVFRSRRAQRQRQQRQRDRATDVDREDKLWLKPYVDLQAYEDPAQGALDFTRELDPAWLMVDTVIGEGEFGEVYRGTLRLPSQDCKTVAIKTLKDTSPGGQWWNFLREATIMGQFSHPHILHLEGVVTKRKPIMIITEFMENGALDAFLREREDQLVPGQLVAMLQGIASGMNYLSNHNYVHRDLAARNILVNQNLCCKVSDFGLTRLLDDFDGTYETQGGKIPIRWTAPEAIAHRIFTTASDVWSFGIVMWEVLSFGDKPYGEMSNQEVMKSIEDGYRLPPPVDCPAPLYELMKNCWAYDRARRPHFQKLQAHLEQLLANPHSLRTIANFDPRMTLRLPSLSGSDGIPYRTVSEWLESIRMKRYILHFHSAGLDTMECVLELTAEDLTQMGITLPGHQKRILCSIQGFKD

[2] = molecular target: Glycogen synthase kinase-3 alpha (Homo sapiens) (UniProt P49840); assay: Inhibition of recombinant human N-terminal GST-tagged full length GSK3alpha expressed in baculovirus infected Sf9 insect cells assessed as enzyme activity incubated for 15 mins by [gamma-33]ATP based scintillation counting method relative to control; design: scale not given: the % may be the effect or the level left
[3] = molecular target: Epidermal growth factor receptor (Homo sapiens) (UniProt P00533); assay: Inhibition of EGFR (unknown origin) assessed as enzyme activity incubated for 15 mins by [gamma-33]ATP based scintillation counting method relative to control; design: scale not given: the % may be the effect or the level left
[4] = molecular target: T2, Dual specificity tyrosine-phosphorylation-regulated kinase 3 (Homo sapiens) (UniProt O43781); assay: Inhibition of DYRK3 (unknown origin) assessed as enzyme activity incubated for 15 mins by [gamma-33]ATP based scintillation counting method relative to control; design: scale not given: the % may be the effect or the level left
T2 sequence (whole entry): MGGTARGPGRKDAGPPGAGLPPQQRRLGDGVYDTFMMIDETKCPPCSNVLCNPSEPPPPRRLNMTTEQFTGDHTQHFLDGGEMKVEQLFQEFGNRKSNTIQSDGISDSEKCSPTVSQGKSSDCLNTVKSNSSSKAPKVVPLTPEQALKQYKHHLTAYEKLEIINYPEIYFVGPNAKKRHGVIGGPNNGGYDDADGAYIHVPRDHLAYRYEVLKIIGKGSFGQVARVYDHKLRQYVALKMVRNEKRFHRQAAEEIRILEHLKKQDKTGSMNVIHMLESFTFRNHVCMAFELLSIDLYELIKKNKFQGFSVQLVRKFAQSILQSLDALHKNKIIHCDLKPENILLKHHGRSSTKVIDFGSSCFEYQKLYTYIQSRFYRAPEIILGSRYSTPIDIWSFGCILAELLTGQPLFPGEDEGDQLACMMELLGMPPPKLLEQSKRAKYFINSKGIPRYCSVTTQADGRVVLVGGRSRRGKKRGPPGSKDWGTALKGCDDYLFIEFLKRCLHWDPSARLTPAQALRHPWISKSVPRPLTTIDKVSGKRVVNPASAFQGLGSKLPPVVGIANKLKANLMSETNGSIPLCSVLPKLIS

[5] = molecular target: Casein kinase I isoform alpha (Homo sapiens) (UniProt P48729); assay: Inhibition of CK1alpha1 (unknown origin) assessed as enzyme activity incubated for 15 mins by [gamma-33]ATP based scintillation counting method relative to control; design: scale not given: the % may be the effect or the level left
[6] = tested on: MCF7; assay: Antiproliferative activity against human MCF7 cells assessed as reduction in cell growth incubated for 72 hrs by MTT assay; format: functional, cell-based; conditions: MCF7, 72 h
Outline: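 MTT assay on MCF-7, A2780, HT29 and normal MRC5 fibroblast lines (ATCC) grown in DMEM with 10% FBS. Cells exposed to compounds for 72 h, then reduced MTT read at 570 nm.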

[7] = molecular target: Ribosomal protein S6 kinase alpha-5 (Homo sapiens) (UniProt O75582); assay: Inhibition of recombinant human N-terminal GST-tagged full length MSK1 expressed in baculovirus infected Sf9 insect cells assessed as enzyme activity incubated for 15 mins by [gamma-33]ATP based scintillation counting method relative to control; design: scale not given: the % may be the effect or the level left
[8] = molecular target: Activin receptor type-1-like (Homo sapiens) (UniProt P37023); assay: Inhibition of recombinant human N-terminal GST-tagged ALK1 (144 to end residues) expressed in baculovirus infected Sf9 insect cells assessed as enzyme activity incubated for 15 mins by [gamma-33]ATP based scintillation counting method relative to control; design: scale not given: the % may be the effect or the level left
[9] = molecular target: T3, 3-phosphoinositide-dependent protein kinase 1 (Homo sapiens) (UniProt O15530); assay: Inhibition of recombinant human N-terminal His-tagged full length PDK1 expressed in baculovirus infected Sf9 insect cells assessed as enzyme activity incubated for 15 mins by [gamma-33]ATP based scintillation counting method relative to control; design: scale not given: the % may be the effect or the level left
T3 sequence (whole entry): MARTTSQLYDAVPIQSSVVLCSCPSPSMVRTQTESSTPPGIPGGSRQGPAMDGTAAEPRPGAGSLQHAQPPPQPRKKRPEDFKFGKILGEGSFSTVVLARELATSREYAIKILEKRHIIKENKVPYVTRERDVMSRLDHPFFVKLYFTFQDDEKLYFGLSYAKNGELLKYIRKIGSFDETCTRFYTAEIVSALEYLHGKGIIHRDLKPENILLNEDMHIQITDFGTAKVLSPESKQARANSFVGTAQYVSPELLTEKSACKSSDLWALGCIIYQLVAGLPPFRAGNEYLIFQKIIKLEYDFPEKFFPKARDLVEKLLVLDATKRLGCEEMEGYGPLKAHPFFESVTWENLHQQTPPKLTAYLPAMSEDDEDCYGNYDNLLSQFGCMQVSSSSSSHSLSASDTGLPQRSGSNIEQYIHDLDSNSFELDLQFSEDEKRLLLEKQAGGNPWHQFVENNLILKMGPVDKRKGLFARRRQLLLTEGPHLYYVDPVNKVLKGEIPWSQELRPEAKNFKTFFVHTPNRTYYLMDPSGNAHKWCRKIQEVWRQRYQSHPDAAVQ

Chain of Glycogen synthase kinase-3 alpha (Homo sapiens) (P49840 2-483 limits assumed): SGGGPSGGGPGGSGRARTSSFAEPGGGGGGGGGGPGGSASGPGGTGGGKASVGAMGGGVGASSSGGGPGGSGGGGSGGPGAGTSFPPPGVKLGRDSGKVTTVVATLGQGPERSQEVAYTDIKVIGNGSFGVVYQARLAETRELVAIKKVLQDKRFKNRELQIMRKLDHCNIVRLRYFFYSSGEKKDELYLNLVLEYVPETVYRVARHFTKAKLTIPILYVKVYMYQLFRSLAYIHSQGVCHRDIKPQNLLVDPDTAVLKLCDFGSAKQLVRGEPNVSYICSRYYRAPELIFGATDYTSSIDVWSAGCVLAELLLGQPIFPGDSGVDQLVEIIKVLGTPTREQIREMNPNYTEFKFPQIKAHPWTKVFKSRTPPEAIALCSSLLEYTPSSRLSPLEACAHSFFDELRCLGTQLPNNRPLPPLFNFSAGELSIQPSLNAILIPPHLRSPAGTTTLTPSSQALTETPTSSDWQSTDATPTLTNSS
Chain of Casein kinase I isoform alpha (Homo sapiens) (P48729 2-337 limits assumed): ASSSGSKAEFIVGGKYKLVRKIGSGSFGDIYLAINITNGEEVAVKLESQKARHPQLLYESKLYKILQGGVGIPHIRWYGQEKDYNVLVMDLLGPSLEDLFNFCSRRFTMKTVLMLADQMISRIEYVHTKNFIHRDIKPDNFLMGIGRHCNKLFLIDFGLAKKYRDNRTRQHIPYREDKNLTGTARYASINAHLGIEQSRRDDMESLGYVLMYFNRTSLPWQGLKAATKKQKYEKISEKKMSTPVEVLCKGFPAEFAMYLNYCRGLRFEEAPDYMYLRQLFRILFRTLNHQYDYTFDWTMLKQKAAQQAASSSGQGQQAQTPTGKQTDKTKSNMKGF
Chain of Epidermal growth factor receptor (Homo sapiens) (P00533 whole entry): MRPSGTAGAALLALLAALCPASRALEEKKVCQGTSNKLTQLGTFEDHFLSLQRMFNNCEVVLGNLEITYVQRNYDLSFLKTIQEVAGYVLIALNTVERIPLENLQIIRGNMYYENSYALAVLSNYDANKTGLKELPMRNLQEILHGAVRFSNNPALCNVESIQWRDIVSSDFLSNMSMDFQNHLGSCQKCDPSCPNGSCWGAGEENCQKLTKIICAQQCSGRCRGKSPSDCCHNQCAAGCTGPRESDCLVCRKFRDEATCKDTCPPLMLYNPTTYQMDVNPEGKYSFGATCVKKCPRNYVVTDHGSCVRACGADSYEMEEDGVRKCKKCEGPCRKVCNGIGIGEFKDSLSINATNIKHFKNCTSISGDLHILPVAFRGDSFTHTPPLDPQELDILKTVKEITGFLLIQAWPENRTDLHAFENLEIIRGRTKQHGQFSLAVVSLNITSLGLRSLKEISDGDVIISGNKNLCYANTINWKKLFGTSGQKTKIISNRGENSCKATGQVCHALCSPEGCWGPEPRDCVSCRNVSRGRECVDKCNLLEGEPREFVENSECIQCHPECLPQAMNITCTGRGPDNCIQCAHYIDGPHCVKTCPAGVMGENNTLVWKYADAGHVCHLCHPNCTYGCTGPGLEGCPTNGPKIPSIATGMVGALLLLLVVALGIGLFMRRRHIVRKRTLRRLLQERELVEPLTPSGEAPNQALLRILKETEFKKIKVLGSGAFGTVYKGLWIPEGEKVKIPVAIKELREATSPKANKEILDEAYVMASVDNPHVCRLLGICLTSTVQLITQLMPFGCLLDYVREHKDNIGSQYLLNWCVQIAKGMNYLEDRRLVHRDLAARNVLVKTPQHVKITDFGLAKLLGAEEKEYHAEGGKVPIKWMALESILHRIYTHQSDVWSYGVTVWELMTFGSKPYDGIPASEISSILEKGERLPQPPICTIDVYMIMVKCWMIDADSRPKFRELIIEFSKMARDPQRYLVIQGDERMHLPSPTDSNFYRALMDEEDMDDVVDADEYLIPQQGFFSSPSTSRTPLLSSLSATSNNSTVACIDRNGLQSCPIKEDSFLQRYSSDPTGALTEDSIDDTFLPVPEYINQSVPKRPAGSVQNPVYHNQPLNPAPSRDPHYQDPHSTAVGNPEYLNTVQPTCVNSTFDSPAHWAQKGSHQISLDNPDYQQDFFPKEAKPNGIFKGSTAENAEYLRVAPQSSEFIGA
Chain of Activin receptor type-1-like (Homo sapiens) (P37023 whole entry): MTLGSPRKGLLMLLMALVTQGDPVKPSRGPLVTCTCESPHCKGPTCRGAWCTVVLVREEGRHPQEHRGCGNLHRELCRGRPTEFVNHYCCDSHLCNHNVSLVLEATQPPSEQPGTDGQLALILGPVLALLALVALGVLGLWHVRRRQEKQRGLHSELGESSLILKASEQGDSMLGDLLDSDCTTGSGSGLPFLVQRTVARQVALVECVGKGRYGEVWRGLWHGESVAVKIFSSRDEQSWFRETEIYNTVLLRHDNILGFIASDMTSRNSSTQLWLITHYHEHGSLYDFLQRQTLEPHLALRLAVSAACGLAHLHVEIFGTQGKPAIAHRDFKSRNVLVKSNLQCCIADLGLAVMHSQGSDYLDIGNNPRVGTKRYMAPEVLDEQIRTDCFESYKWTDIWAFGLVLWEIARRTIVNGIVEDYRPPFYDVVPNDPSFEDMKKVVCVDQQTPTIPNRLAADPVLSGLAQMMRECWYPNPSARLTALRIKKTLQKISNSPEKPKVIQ
Chain of Ribosomal protein S6 kinase alpha-5 (Homo sapiens) (O75582 whole entry, looked up): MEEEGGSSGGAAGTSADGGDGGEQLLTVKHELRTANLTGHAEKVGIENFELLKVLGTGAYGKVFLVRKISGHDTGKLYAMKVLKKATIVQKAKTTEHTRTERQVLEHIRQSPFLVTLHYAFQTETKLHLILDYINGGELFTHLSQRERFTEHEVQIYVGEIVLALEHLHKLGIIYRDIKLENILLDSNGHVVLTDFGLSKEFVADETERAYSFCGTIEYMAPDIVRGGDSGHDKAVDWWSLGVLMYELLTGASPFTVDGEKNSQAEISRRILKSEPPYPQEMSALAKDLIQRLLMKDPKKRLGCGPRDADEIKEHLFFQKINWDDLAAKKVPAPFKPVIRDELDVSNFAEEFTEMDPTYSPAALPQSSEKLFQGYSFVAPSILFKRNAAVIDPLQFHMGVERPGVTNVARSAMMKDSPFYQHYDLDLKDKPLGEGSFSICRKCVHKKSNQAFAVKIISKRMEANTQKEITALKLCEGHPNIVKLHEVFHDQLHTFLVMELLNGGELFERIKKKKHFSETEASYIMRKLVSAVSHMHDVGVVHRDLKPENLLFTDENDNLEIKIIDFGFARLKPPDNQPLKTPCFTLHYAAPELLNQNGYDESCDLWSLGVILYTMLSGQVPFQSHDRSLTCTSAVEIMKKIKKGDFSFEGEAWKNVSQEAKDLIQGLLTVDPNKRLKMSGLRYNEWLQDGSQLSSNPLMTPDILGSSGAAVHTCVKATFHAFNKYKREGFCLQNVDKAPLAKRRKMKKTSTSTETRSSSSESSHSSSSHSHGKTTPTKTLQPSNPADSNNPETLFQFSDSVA

Row | Activity [1] [%] | Activity [2] [%] | Activity [3] [%] | Activity [4] [%] | Activity [5] [%] | IC50 [6] [nM] | Activity [7] [%] | Activity [8] [%] | Activity [9] [%] | SMILES
1 | 4 | -12 | 10 | 38 | -16 | 160 | -23 | -11 | -11 | CCC1SCC(=O)N1c1c(C#N)c2n(c1C(=O)Nc1ccccc1)CCC2 (stereo not given)
2 | -5 | -24 | -10 | 33 | -23 | 570 | -22 | 4 | -15 | CC/C=N/c1c(C#N)c2n(c1C(=O)Nc1ccccc1)CCC2
3 | 22 | -1 | 13 | -10 | 0 | – | 49 | 14 | 34 | Cc1ccc(NC(=O)c2ccc(CN3CCN(C)CC3)cc2)cc1Nc1nccc(-c2cccnc2)n1
4 | 25 | -3 | 40 | -25 | 6 | 100 | 29 | -5 | 28 | CC(C)C/C=N/c1c(C#N)c2n(c1C(=O)Nc1ccc(Br)cc1)CCC2
